TNAP act mid DEA: human TNAP activation, intermediate phosphate acceptor; 64,000 tested, under 10 active; AID 813; P05186; activation factor at 20 µM; purified TNAP, CDP-star luminescence, 100 mM DEA, 30 min; hits give high values; scale: 0 levamisole-inhibited, 1 vehicle-only enzyme;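 active means activation factor of at least 2 at 20 µM, relative to controls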
MT1-MMP txn act: activates MT1-MMP transcription; HT1080 MT1-MMP promoter luciferase reporter, luminescence, overnight; hits give high values; activation factor at 10 µM; 0.16% of 86,000 active;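 active means activation factor of at least 2 for MT1-MMP transcription at 10 µM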
AP ELISA ortho: orthogonal test for alternative complement pathway inhibitors; Human serum alternative complement pathway, LPS-coated ELISA, C3 deposition; tested in compound mixtures; inhibition, % at 5 µM; 0.08% of 62,000 active; AID 1235;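 active means inhibition above 30% in each of the two pooled mixtures holding the compound, so the lower value exceeds 30%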;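 further: 0% = serum in Mg-EGTA without compound and 100% = EDTA serum blank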
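Assay system: Human serum alternative complement pathway, C3 deposition on LPS-coated wells | Incubation: 1 h serum-compound exposure at 37 °C | Doses: 5 µM per compound in ten-compound mixtures | Read-out: Percent inhibition | Technique: ELISA with HRP anti-human C3 antibody, TMB substrate, absorbance 450 nm | Replication: Two pool placements per compound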
Ec RNAP inh: inhibitors of Escherichia coli RNA polymerase | E. coli RNA polymerase, fluorescence transcription assay | inhibition, %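 (tested at 10 µM)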 | AID 559 | 0.2% of 62,000 active | P0A8V2; in the data active means inhibition above about 20%;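 further: 0% = enzyme without compound and 100% = no enzyme blank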
Target sequence (P0A8V2 whole entry, looked up): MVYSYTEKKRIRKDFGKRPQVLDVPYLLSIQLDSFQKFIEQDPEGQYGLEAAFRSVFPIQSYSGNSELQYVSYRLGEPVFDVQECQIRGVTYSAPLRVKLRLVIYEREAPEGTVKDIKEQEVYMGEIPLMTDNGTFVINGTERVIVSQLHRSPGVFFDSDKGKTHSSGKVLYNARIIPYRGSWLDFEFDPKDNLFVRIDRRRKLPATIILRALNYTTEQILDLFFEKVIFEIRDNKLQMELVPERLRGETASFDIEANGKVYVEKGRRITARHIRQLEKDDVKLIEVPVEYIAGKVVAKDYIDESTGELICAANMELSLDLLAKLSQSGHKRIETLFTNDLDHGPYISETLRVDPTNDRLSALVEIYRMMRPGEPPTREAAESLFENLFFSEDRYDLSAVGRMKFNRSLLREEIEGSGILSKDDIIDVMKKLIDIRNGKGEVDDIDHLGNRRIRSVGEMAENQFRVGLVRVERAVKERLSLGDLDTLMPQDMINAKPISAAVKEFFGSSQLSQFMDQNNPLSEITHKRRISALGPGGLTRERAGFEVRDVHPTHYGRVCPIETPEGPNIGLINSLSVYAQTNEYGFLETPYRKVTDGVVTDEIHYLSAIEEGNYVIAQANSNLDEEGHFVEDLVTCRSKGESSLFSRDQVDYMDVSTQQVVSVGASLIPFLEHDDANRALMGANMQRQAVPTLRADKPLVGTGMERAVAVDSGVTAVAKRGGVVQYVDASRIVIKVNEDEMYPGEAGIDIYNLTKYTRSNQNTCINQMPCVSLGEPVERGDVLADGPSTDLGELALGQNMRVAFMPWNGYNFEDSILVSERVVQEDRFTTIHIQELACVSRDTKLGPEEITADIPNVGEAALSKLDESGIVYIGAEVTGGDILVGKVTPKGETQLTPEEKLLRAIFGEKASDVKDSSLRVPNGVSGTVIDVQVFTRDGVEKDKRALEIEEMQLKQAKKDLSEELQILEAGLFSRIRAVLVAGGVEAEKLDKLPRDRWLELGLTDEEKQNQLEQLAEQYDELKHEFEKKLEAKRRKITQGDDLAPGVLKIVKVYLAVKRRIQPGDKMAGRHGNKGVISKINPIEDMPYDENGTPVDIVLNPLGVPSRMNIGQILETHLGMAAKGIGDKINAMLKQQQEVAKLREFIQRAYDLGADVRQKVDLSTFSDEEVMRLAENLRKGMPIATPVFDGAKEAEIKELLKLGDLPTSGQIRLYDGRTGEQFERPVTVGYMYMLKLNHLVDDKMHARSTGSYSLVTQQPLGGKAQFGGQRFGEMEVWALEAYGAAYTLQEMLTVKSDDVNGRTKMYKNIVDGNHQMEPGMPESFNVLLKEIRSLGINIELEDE
SF-1 act: SF-1 (human) activation; CHO-K1 Gal4-SF-1 LBD luciferase reporter; % increase over DMSO SF-1-specific signal; Q13285; AID 522; activation, % at 10 µM; 1.9% of 65,000 active;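 active means activation above the mean activation of all tested compounds plus 3 SD, cut at about 50% in these data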
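Material: Transient Gal4-SF-1 LBD reporter, CHO-K1 | Input: 4,000 cells/well | Dosing: One dose, 10 µM compound, 1% DMSO | Incubation: 20 h compound treatment, 37 °C | Detection: SteadyLite luciferase luminescence | Evaluation: Percent activation relative to DMSO median and mock-transfected background | Benchmarks: DMSO-treated SF-1-transfected cells as negative, DMSO-treated mock-transfected cells lacking SF-1 as background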
RORa activator: activators of human nuclear receptor RORA; CHO-K1 Gal4-RORA LBD luciferase reporter, luminescence; percent increase over mock-subtracted basal signal; AID 560; P35398; 1.5% of 65,000 active; activation, % at 10 µM;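 active means activation above the mean of all tested compounds plus 3 SD, cut at about 49% in these data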;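 further: 0% = DMSO-treated RORA cells and 100% = added signal equal to DMSO minus mock-transfected cells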
Numbers without * were called inactive; nt = not tested or not shown. Compounds with a hit are over-represented: about 2.2% of the library has one in this group of screens.

SMILES | TNAP act mid DEA | MT1-MMP txn act | AP ELISA ortho | Ec RNAP inh | SF-1 act | RORa activator
COc1ccc(-c2csc(/C(C#N)=C(\O)CSc3nccn3C)n2)cc1OC | 0.9 | 1.2 | 0 | 4 | 42 | 6
Cc1ccc(-n2ncc3c(N4CCCC4)ncnc32)c(C)c1 | 0.9 | 1.7 | nt | 6 | 66* | 29
CC1CCCN(c2ccc(C(=O)NCC3CCCO3)cn2)C1 (stereo not drawn) | 0.9 | 1.5 | -24 | -6 | 58* | 28
CC(=O)c1sc(NC(=O)c2ccco2)nc1-c1ccccc1 | 0.9 | 1.2 | 10 | 11 | 70* | 40
Cc1cccc(OCCn2c(=O)n(C)c3ccccc32)c1 | 1 | 1.4 | 13 | 2 | 81* | 67*
O=C(Nc1ccc2oc(-c3ccccc3Cl)nc2c1)c1ncn[nH]1 | 1.1 | 0.8 | 0 | -4 | 76* | 62*
O=C1c2ccccc2NC(c2ccccn2)N1c1ccc(Cl)cc1 (stereo not drawn) | 0.8 | 1.5 | 11 | -2 | 64* | 51*
O=C(Nc1ccc(-c2nc3ncccc3o2)cc1)c1ccc(Br)o1 | 1 | 1.2 | 10 | 2 | -23 | -20
Cc1ccccc1NC(=O)c1ccc(NC(=O)c2ccco2)cc1 | 0.8 | 1.1 | -4 | 9 | 19 | 19
Clc1ccc(-n2nnnc2-c2ccccc2)cc1 | 0.9 | 1.1 | -1 | 4 | -7 | -1
CC[Si](CC)(CC)c1c2c(nc3ccc(OC)cc13)-c1cccc(=O)n1C2 | nt | 1 | nt | nt | nt | nt
CS(=O)(=O)C1=C(O)C(=O)N(c2ccccc2)C1c1ccccc1 (stereo not drawn) | 0.8 | 1 | 12 | 4 | -4 | -8
CCn1c(COc2ccccc2OC)nnc1SCC#N | 0.9 | 1.1 | 2 | 3 | -8 | 0
COc1ccc(C(=O)Nc2cccc(OC)c2)cc1 | 0.9 | 1 | 16 | -1 | 81* | 46
COc1ccc(NC2CC(=O)N(C(C)C)C2=O)cc1 (stereo not drawn) | 0.9 | 1.3 | -1 | 9 | 50* | 10
N#Cc1c(NC(=O)c2cc(C3CC3)on2)sc2c1CCC2 | 0.9 | 1.1 | 15 | 4 | 80* | 26
CC(C)NS(=O)(=O)c1ccc(CCC(=O)Nc2ccc3c(c2)OCO3)cc1 | nt | 1.2 | nt | nt | nt | nt
O=c1oc2c3c4c(cc2cc1-c1nc2ccccc2[nH]1)CCCN4CCC3 | 1.1 | 1.4 | 14 | -28 | 44 | 52*
CCCNc1ncnc2c1cnn2-c1ccc(OC)cc1 | 0.9 | 0.8 | nt | 12 | 46 | -4
O=c1[nH]cnc2cc(-c3ccccc3)sc12 | 1 | 1.4 | nt | 4 | 56* | 18
Cc1ccc2oc(-c3ccc(NC(=O)CC(C)C)cc3)nc2c1 | 0.9 | 1.3 | 10 | 6 | 44 | 55*
O=C(CSc1nc2c(c(=O)[nH]1)CCCC2)Nc1ccc(Cl)cc1F | 1 | 1.2 | 12 | 6 | -2 | -2
N#Cc1c(/N=C/c2ccc(Br)s2)sc2c1CCC2 | nt | 2* | nt | nt | nt | nt
COc1ccc(-c2noc(Cc3cccs3)n2)cc1 | 0.9 | 1.5 | 12 | -4 | 42 | 57*
Cc1ccccc1-c1nnc(SCc2ccccc2F)o1 | 0.9 | 1.4 | 9 | 0 | 90* | 75*
SMILES | TNAP act mid DEA | MT1-MMP txn act | AP ELISA ortho | Ec RNAP inh | SF-1 act | RORa activator
COC(=O)c1ccc(C(/C=C/[C@@H](C)C(=O)N(C)Cc2ccccc2)NC(=O)OCc2ccccc2)cc1 (stereo partly drawn) | nt | 1.2 | nt | nt | nt | nt
Cc1[nH]n2c(=O)cc(C(C)(C)C)nc2c1-c1ccccc1 | 2* | 0.9 | 9 | 7 | -5 | -27
CC(=O)c1cccc(NC(=O)NCc2ccccn2)c1 | 0.8 | 1.4 | 7 | 5 | 56* | 22
Cc1nnc(NC(=O)C2COc3ccccc3O2)s1 (stereo not drawn) | 1 | 1.6 | 8 | 7 | 52* | 18
COc1ccc2nc(NC(=S)N(C)C)sc2c1 | nt | 0.8 | nt | nt | nt | nt
Cc1cccc(NC(=O)c2cnc3sccn3c2=O)c1 | 0.8 | 0.9 | 12 | 12 | -2 | 24
CCCC(=O)Nc1sc2c(c1C#N)CCCCC2 | nt | 1.7 | nt | nt | nt | nt
O=C(CCc1ccccc1)Nc1ccc(Cl)cn1 | 0.9 | 0.8 | -16 | 3 | 60* | 38
C=CCSc1n[nH]c(-c2ccc(OCCCC)cc2)n1 | 0.8 | 1.5 | 31 | 5 | 68* | 31
Cc1sc2c(c1C)c(=O)nc1scc(C)n12 | nt | 1 | nt | nt | nt | nt
CCOC(=O)C1=C(CSc2nc(C)ccc2C#N)OC(N)=C(C#N)C1c1cccc(OC)c1OC (stereo not drawn) | 0.9 | 1.2 | 33 | 10 | -6 | -15

Bioassay records (PubChem BioAssay)
